Converted amounts (≈) assume the structure as drawn.
System: Acinetobacter baumannii
Assay: Ratio of MIC for Acinetobacter baumannii ISAB ab8(r) to MIC for Acinetobacter baumannii ISAB ab8(r) in presence of […] ug/ml efflux pump inhibitor carbonyl cyanide m-chlorophenyl-hydrazone
Type: functional
Settings: not given

SMILES	fold change (FC)
C[C@@H](O)[C@H]1C(=O)N2C(C(=O)O)=C(SCCNC=N)C[C@H]12 [IMIPENEM ANHYDROUS]	4

System: Acinetobacter baumannii
Assay: Ratio of MIC for Acinetobacter baumannii ISAB ab8(r) to MIC for Acinetobacter baumannii ISAB ab1254(r) in presence of […] ug/ml efflux pump inhibitor carbonyl cyanide m-chlorophenyl-hydrazone
Type: functional
Settings: not given

SMILES	fold change (FC)
C[C@@H](O)[C@H]1C(=O)N2C(C(=O)O)=C(SCCNC=N)C[C@H]12 [IMIPENEM ANHYDROUS]	8

System: Acinetobacter baumannii
Assay: Antibacterial activity against imipenem-susceptible Acinetobacter baumannii ATCC 19606 by broth dilution method
Type: functional
Settings: ATCC 19606 = CIP 70.34 = JCM 6841

SMILES	MIC
C[C@@H](O)[C@H]1C(=O)N2C(C(=O)O)=C(SCCNC=N)C[C@H]12 [IMIPENEM ANHYDROUS]	0.38 µg/mL (≈ 1.27 µM)

System: Acinetobacter baumannii
Assay: Antibacterial activity against imipenem-susceptible Acinetobacter baumannii ab3 by broth dilution method
Type: functional
Settings: not given
Outline: (§1)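 Clinical isolates were collected at three Taiwan hospitals (1993–2003) and grown in tryptic soy broth at 37°C for 18 h. MIC by broth dilution following CLSI recommendations.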

SMILES	MIC
C[C@@H](O)[C@H]1C(=O)N2C(C(=O)O)=C(SCCNC=N)C[C@H]12 [IMIPENEM ANHYDROUS]	1 µg/mL (≈ 3.34 µM)

System: Acinetobacter baumannii
Assay: Antibacterial activity against imipenem-susceptible Acinetobacter baumannii ab4 by broth dilution method
Type: functional
Settings: not given
Outline: as §1

SMILES	MIC
C[C@@H](O)[C@H]1C(=O)N2C(C(=O)O)=C(SCCNC=N)C[C@H]12 [IMIPENEM ANHYDROUS]	1 µg/mL (≈ 3.34 µM)

System: Acinetobacter baumannii
Assay: Antibacterial activity against imipenem-susceptible Acinetobacter baumannii ab8 by broth dilution method
Type: functional
Settings: not given
Outline: as §1

SMILES	MIC
C[C@@H](O)[C@H]1C(=O)N2C(C(=O)O)=C(SCCNC=N)C[C@H]12 [IMIPENEM ANHYDROUS]	1 µg/mL (≈ 3.34 µM)

System: Acinetobacter baumannii
Assay: Antibacterial activity against imipenem-susceptible Acinetobacter baumannii ab12 by broth dilution method
Type: functional
Settings: not given
Outline: as §1

SMILES	MIC
C[C@@H](O)[C@H]1C(=O)N2C(C(=O)O)=C(SCCNC=N)C[C@H]12 [IMIPENEM ANHYDROUS]	1 µg/mL (≈ 3.34 µM)

System: Acinetobacter baumannii
Assay: Antibacterial activity against imipenem-susceptible Acinetobacter baumannii ab20 by broth dilution method
Type: functional
Settings: not given
Outline: as §1

SMILES	MIC
C[C@@H](O)[C@H]1C(=O)N2C(C(=O)O)=C(SCCNC=N)C[C@H]12 [IMIPENEM ANHYDROUS]	1.5 µg/mL (≈ 5.01 µM)

System: Acinetobacter baumannii
Assay: Antibacterial activity against imipenem-susceptible Acinetobacter baumannii ab1308 by broth dilution method
Type: functional
Settings: not given
Outline: (§2)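 Clinical A. baumannii isolates collected at three Taiwanese hospitals, routinely grown in tryptic soy broth at 37°C for 18 h. MICs (μg ml⁻¹) were determined by broth dilution following CLSI recommendations, or by Etest strips following the manufacturer's instructions.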

SMILES	MIC
C[C@@H](O)[C@H]1C(=O)N2C(C(=O)O)=C(SCCNC=N)C[C@H]12 [IMIPENEM ANHYDROUS]	2 µg/mL (≈ 6.68 µM)

System: Acinetobacter baumannii
Assay: Antibacterial activity against imipenem-susceptible Acinetobacter baumannii ab1254 by broth dilution method
Type: functional
Settings: not given
Outline: as §1

SMILES	MIC
C[C@@H](O)[C@H]1C(=O)N2C(C(=O)O)=C(SCCNC=N)C[C@H]12 [IMIPENEM ANHYDROUS]	3 µg/mL (≈ 10 µM)

System: Acinetobacter baumannii
Assay: Antibacterial activity against imipenem-susceptible Acinetobacter baumannii ab1316 by broth dilution method
Type: functional
Settings: not given
Outline: as §2

SMILES	MIC
C[C@@H](O)[C@H]1C(=O)N2C(C(=O)O)=C(SCCNC=N)C[C@H]12 [IMIPENEM ANHYDROUS]	3 µg/mL (≈ 10 µM)

System: Acinetobacter baumannii
Assay: Antibacterial activity against imipenem-intermediate Acinetobacter baumannii ab1297 by broth dilution method
Type: functional
Settings: not given
Outline: as §2

SMILES	MIC
C[C@@H](O)[C@H]1C(=O)N2C(C(=O)O)=C(SCCNC=N)C[C@H]12 [IMIPENEM ANHYDROUS]	8 µg/mL (≈ 26.7 µM)

System: Acinetobacter baumannii
Assay: Antibacterial activity against imipenem-resistant Acinetobacter baumannii ab1265 by broth dilution method
Type: functional
Settings: not given
Outline: as §1

SMILES	MIC
C[C@@H](O)[C@H]1C(=O)N2C(C(=O)O)=C(SCCNC=N)C[C@H]12 [IMIPENEM ANHYDROUS]	> 32 µg/mL

System: Acinetobacter baumannii
Assay: Antibacterial activity against imipenem-resistant Acinetobacter baumannii ab1266 by broth dilution method
Type: functional
Settings: not given
Outline: as §1

SMILES	MIC
C[C@@H](O)[C@H]1C(=O)N2C(C(=O)O)=C(SCCNC=N)C[C@H]12 [IMIPENEM ANHYDROUS]	> 32 µg/mL

System: Acinetobacter baumannii
Assay: Antibacterial activity against imipenem-resistant Acinetobacter baumannii abh9 by broth dilution method
Type: functional
Settings: not given
Outline: as §1

SMILES	MIC
C[C@@H](O)[C@H]1C(=O)N2C(C(=O)O)=C(SCCNC=N)C[C@H]12 [IMIPENEM ANHYDROUS]	32 µg/mL (≈ 107 µM)

System: Acinetobacter baumannii
Assay: Antibacterial activity against imipenem-resistant Acinetobacter baumannii abh11 by broth dilution method
Type: functional
Settings: not given
Outline: as §1

SMILES	MIC
C[C@@H](O)[C@H]1C(=O)N2C(C(=O)O)=C(SCCNC=N)C[C@H]12 [IMIPENEM ANHYDROUS]	32 µg/mL (≈ 107 µM)

System: Acinetobacter baumannii
Assay: Antibacterial activity against imipenem-resistant Acinetobacter baumannii abh13 by broth dilution method
Type: functional
Settings: not given
Outline: as §1

SMILES	MIC
C[C@@H](O)[C@H]1C(=O)N2C(C(=O)O)=C(SCCNC=N)C[C@H]12 [IMIPENEM ANHYDROUS]	32 µg/mL (≈ 107 µM)

System: Acinetobacter baumannii
Assay: Antibacterial activity against imipenem-resistant Acinetobacter baumannii abh14 by broth dilution method
Type: functional
Settings: not given
Outline: as §1

SMILES	MIC
C[C@@H](O)[C@H]1C(=O)N2C(C(=O)O)=C(SCCNC=N)C[C@H]12 [IMIPENEM ANHYDROUS]	32 µg/mL (≈ 107 µM)

System: Acinetobacter baumannii
Assay: Antibacterial activity against imipenem-resistant Acinetobacter baumannii abh17 by broth dilution method
Type: functional
Settings: not given
Outline: as §1

SMILES	MIC
C[C@@H](O)[C@H]1C(=O)N2C(C(=O)O)=C(SCCNC=N)C[C@H]12 [IMIPENEM ANHYDROUS]	32 µg/mL (≈ 107 µM)

System: Acinetobacter baumannii
Assay: Antibacterial activity against imipenem-resistant Acinetobacter baumannii abh18 by broth dilution method
Type: functional
Settings: not given
Outline: as §1

SMILES	MIC
C[C@@H](O)[C@H]1C(=O)N2C(C(=O)O)=C(SCCNC=N)C[C@H]12 [IMIPENEM ANHYDROUS]	32 µg/mL (≈ 107 µM)

System: Acinetobacter baumannii
Assay: Antibacterial activity against imipenem-resistant Acinetobacter baumannii abh20 by broth dilution method
Type: functional
Settings: not given
Outline: as §1

SMILES	MIC
C[C@@H](O)[C@H]1C(=O)N2C(C(=O)O)=C(SCCNC=N)C[C@H]12 [IMIPENEM ANHYDROUS]	32 µg/mL (≈ 107 µM)

System: Acinetobacter baumannii
Assay: Antibacterial activity against imipenem-resistant Acinetobacter baumannii abh26 by broth dilution method
Type: functional
Settings: not given
Outline: as §1

SMILES	MIC
C[C@@H](O)[C@H]1C(=O)N2C(C(=O)O)=C(SCCNC=N)C[C@H]12 [IMIPENEM ANHYDROUS]	32 µg/mL (≈ 107 µM)

System: Acinetobacter baumannii
Assay: Antibacterial activity against imipenem-resistant Acinetobacter baumannii abh29 by broth dilution method
Type: functional
Settings: not given
Outline: as §1

SMILES	MIC
C[C@@H](O)[C@H]1C(=O)N2C(C(=O)O)=C(SCCNC=N)C[C@H]12 [IMIPENEM ANHYDROUS]	32 µg/mL (≈ 107 µM)

System: Acinetobacter baumannii
Assay: Antibacterial activity against imipenem-resistant Acinetobacter baumannii abh36 by broth dilution method
Type: functional
Settings: not given
Outline: as §1

SMILES	MIC
C[C@@H](O)[C@H]1C(=O)N2C(C(=O)O)=C(SCCNC=N)C[C@H]12 [IMIPENEM ANHYDROUS]	32 µg/mL (≈ 107 µM)

System: Acinetobacter baumannii
Assay: Antibacterial activity against imipenem-resistant Acinetobacter baumannii abh37 by broth dilution method
Type: functional
Settings: not given
Outline: as §1

SMILES	MIC
C[C@@H](O)[C@H]1C(=O)N2C(C(=O)O)=C(SCCNC=N)C[C@H]12 [IMIPENEM ANHYDROUS]	32 µg/mL (≈ 107 µM)

System: Acinetobacter baumannii
Assay: Antibacterial activity against imipenem-resistant Acinetobacter baumannii abh39 by broth dilution method
Type: functional
Settings: not given
Outline: as §1

SMILES	MIC
C[C@@H](O)[C@H]1C(=O)N2C(C(=O)O)=C(SCCNC=N)C[C@H]12 [IMIPENEM ANHYDROUS]	32 µg/mL (≈ 107 µM)

System: Escherichia coli
Assay: Antibacterial activity against Escherichia coli TOP10 by Etest
Type: functional
Settings: not given
Outline: (§3)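 E. coli TOP10 carrying empty pBAD/Myc-His or pBAD/Myc-His with blaOXA-66 cloned from the named strain, grown at 37°C in LB with 50 μg/ml ampicillin to OD600 0.5. Plated on Mueller-Hinton agar with 50 μg/ml ampicillin and 0.002% arabinose for induction. Imipenem MIC read by Etest.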

SMILES	MIC
C[C@@H](O)[C@H]1C(=O)N2C(C(=O)O)=C(SCCNC=N)C[C@H]12 [IMIPENEM ANHYDROUS]	0.19 µg/mL (≈ 0.635 µM)

System: Escherichia coli
Assay: Antibacterial activity against Escherichia coli TOP10 expressing imipenem-susceptible Acinetobacter baumannii ab1254 blaoxa-66 gene by Etest
Type: functional
Settings: not given
Outline: as §3

SMILES	MIC
C[C@@H](O)[C@H]1C(=O)N2C(C(=O)O)=C(SCCNC=N)C[C@H]12 [IMIPENEM ANHYDROUS]	0.75 µg/mL (≈ 2.51 µM)

System: Escherichia coli
Assay: Antibacterial activity against Escherichia coli TOP10 expressing imipenem-resistant Acinetobacter baumannii ab1266 blaoxa-66 gene by Etest
Type: functional
Settings: not given
Outline: as §3

SMILES	MIC
C[C@@H](O)[C@H]1C(=O)N2C(C(=O)O)=C(SCCNC=N)C[C@H]12 [IMIPENEM ANHYDROUS]	1.5 µg/mL (≈ 5.01 µM)

System: Acinetobacter baumannii
Assay: Antibacterial activity against imipenem-resistant Acinetobacter baumannii ISAB ab8(r) by broth dilution method
Type: functional
Settings: not given

SMILES	MIC
C[C@@H](O)[C@H]1C(=O)N2C(C(=O)O)=C(SCCNC=N)C[C@H]12 [IMIPENEM ANHYDROUS]	256 µg/mL (≈ 855 µM)

System: Acinetobacter baumannii
Assay: Antibacterial activity against imipenem-resistant Acinetobacter baumannii ISAB ab1254(r) by broth dilution method
Type: functional
Settings: not given

SMILES	MIC
C[C@@H](O)[C@H]1C(=O)N2C(C(=O)O)=C(SCCNC=N)C[C@H]12 [IMIPENEM ANHYDROUS]	128 µg/mL (≈ 428 µM)

System: Acinetobacter baumannii
Assay: Antibacterial activity against imipenem-resistant Acinetobacter baumannii ISAB ab1254(r) by broth dilution method in presence of 24 ug/ml efflux pump inhibitor carbonyl cyanide m-chlorophenyl-hydrazone
Type: functional
Settings: not given

SMILES	MIC
C[C@@H](O)[C@H]1C(=O)N2C(C(=O)O)=C(SCCNC=N)C[C@H]12 [IMIPENEM ANHYDROUS]	16 µg/mL

System: Acinetobacter baumannii
Assay: microbe, parasite or virus in culture
Settings: ISAB ab8(r)

SMILES	MIC
C[C@@H](O)[C@H]1C(=O)N2C(C(=O)O)=C(SCCNC=N)C[C@H]12 [IMIPENEM ANHYDROUS]	64 µg/mL (≈ 214 µM)
